From PubChem BioAssay
Many of the other results were omitted from the sample, so hits are more common in it than they were.
L major viab = Leishmania major promastigote growth inhibition; Leishmania major promastigotes, resazurin fluorescence viability; inhibition, % at 10 µM; actives 9% (n = 200,000); in the data active = inhibition above about 50%;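 also: promastigotes grown with compound for 44 hours at 28 °C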
HSF-1 act = increases HSF-1 driven luciferase reporter signal | NIH3T3-HGL HSF-1 luciferase reporter, MG132, 8 h; 100% = twice DMSO control signal | activation, % at 9 µM | AID 504408 | actives 1.7% (n = 300,000);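 active = mean replicate activation of at least 50% with a set share of replicates each reaching 50%; inconclusive = only one of those two conditions met; inactive = mean below 50% and too few replicates reaching it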;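 also: 0% = median of the neutral control wells and 100% = twice that signal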
T cruzi inh = blocks replication of Trypanosoma cruzi; T. cruzi beta-gal in NIH3T3, luminescence, 90 h; inhibition, % (concentration not given with the values); actives 1.4% (n = 300,000); AID 1885;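 active = mean inhibition across valid replicates above about 55%, limit read from the data; inconclusive = mean below that limit but half or more replicates reach it; inactive = mean below it, under half of replicates reach it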;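 also: signal also drops with host cell toxicity which is not excluded here; 0% = plate median of DMSO wells and 100% = zero luminescence signal; higher percent means less beta-gal luminescence so fewer parasites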
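Read-out: Parasite load inhibition, % | Test system: Mouse NIH/3T3 fibroblasts infected with β-gal-expressing T. cruzi Tulahuen C4 | Amount: 5,000 cells/well | Medium: DMEM, 2% fetal bovine serum | Signal: GalScreen β-gal luminescence, detergent lysis, 60 min | Timing: 3 h attach, ≥90 h co-culture | Also added: Tulahuen C4 trypomastigotes, 5000/well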
HSF1 inhib = HSF1 inhibition | NIH3T3-HGL HSE-luciferase, MG132-induced, luminescence 8 h; stronger effect = lower value | activity change, negative = inhibition, % at 7.5 µM (by protocol) | actives 0.77% (n = 300,000);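 active = more than half of replicate wells show activity change below -50%, luminescence cut by over half; inconclusive = some wells, but at most half, below -50%; inactive = no replicate well below -50%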;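 also: luciferase reports HSF-1 transcriptional activity via heat shock element; 0% = median of DMSO wells and -100% = zero luminescence signal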
Hsp70 act = transcriptional activators of Hsp70; HeLa Hsp70 promoter luciferase reporter, luminescence; scaled: vehicle 0, proteasome-inhibitor control 100%; activation, % at 10 µM; actives 0.04% (n = 200,000); AID 1203;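 active = activation above the mean across all tested compounds plus 3 SD, cutoff set per campaign, cut at about 5.5% in these data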;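 also: 100% = MG132 at 30 µM as the positive control and 0% = DMSO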
Active calls of the source: *; u = inconclusive; x = no result shown.

SMILES	L major viab	HSF-1 act	T cruzi inh	HSF1 inhib	Hsp70 act
CCN1C(=O)[C@H]2[C@@H](c3ccc(-c4ccc5c(c4)OCO5)cc3)N3CCC[C@@]3(C(=O)OC)[C@H]2C1=O	x	35	-11	26	x
COc1ccc(C2SCCN2C(=S)Nc2cccc(Cl)c2)cc1 (configuration not stated)	80*	15	-25	3	0
Cc1ccc(S(=O)(=O)NCC(=O)OCC(=O)NC(=O)NC2CCCC2)cc1	6	-8	-5	0	0
CSc1cccc(NC(=O)CCS(=O)(=O)c2cccc3nonc23)c1	x	-11	7	-9	x
COc1cc(C)c(S(=O)(=O)NC2CC(C)(C)NC(C)(C)C2)cc1C	4	3	4	-5	0
COc1ccc(/C=C/C(=O)NC2=NCCS2)cc1OC	5	15	-8	6	0
CN(C)/N=C/C=C1\CCC/C(=C\c2ccc(F)c(F)c2)C1=O	97*	116*	-21	69	5
C/C(=N\NC(=O)c1nnn(-c2nonc2N)c1CN(C)c1ccccc1)c1ccccc1O	x	14	64*	-3	x
COc1ccccc1/C=C/C(=O)NCC(=O)N/N=C/c1cc(Br)ccc1OC	-9	59*	28	22	0
Cc1ccc(C(=O)Cn2c(NCCO)nc3ccccc32)cc1	12	-6	-4	-5	0
Nc1ccc(Nc2nc(-c3ccncc3)cs2)cc1	81*	18	4	0	0
CCOC(=O)C1(Cc2cccc(F)c2)CCN(CC(O)CO)CC1 (configuration not stated)	x	14	2	-7	x
COc1cccc(CN2CCN(Cc3ccc(OC)c(OC)c3)CC2CCO)c1 (configuration not stated)	1	16	2	0	0
CCc1c(C)nc(SCC(=O)N2CC(C)OC(C)C2)[nH]c1=O (configuration not stated)	x	-10	-6	-5	x
COCCCN(C(=S)Nc1c(C)cc(C)cc1C)C(C)c1ccccn1 (configuration not stated)	52*	-8	20	-10	0
CCOc1ccccc1N(C)S(=O)(=O)c1ccc2c(c1)CC(C)N2C(=O)C1CC1 (configuration not stated)	x	10	5	-7	x
O=C(/C=C/c1cccc([N+](=O)[O-])c1)NC(=S)Nc1ccc(CN2CCOCC2)cc1	11	136*	17	84	0
OCCNc1nc2ccccc2nc1NCCO	x	16	-12	-1	x
O=c1c2nncn2c2cc(C(F)(F)F)ccc2n1CCNc1ncc(C(F)(F)F)cc1Cl	x	-8	1	6	x
CCC(C)(C)c1ccc(OCCCC[n+]2cccc(C)c2)c(C(C)(C)CC)c1	100*	-18	60*	-8	0
COc1ccc(CN2CCNC(=O)C2CC(=O)N(C)Cc2ccon2)c(F)c1 (configuration not stated)	x	1	-1	0	x
CN(C)CCNc1ncnc2c1cnn2-c1ccc(Cl)cc1	98*	-8	26	-11	0
COc1ccc(CN2CCN(Cc3ccon3)CC2CCO)c(C)c1C (configuration not stated)	x	4	3	-5	x
CCOc1ccc2c(c1)C(N(CCN1CCOCC1)C(=S)Nc1ccccc1OC)CC(C)(C)O2 (configuration not stated)	59*	-6	-5	0	0
Cc1cccc2cc(CN(CC3CCCO3)C(c3nnnn3Cc3ccco3)C(C)C)c(=O)[nH]c12 (configuration not stated)	50*	20	31	18	0
SMILES	L major viab	HSF-1 act	T cruzi inh	HSF1 inhib	Hsp70 act
CCCCOc1ccc(NC(=O)C(=O)NCCCn2ccnc2)cc1	17	8	27	-1	0
COc1ccc(Cl)cc1N(CC(=O)NCC(C)C)S(=O)(=O)c1ccc(C)c([N+](=O)[O-])c1	9	-12	21	-4	0
Cc1ccc(C(=O)/C=C/c2cc(C#N)n(C)c2C)cc1	x	23	9	15	x
Cn1c(CC(=O)NCCO)c(Sc2ccccc2)c2ccccc21	-1	4	-6	-2	0
c1ccc2oc(SCc3nc4ccccc4s3)nc2c1	3	67*	22	34	0
O=C(c1cc(COc2ccc(F)cc2Cl)on1)N1CC[C@@H]2CCCC[C@H]2C1	x	14	19	-3	x
COc1cccc(NC(=S)/C(=C(\[O-])c2cc(C)n(-c3ccccc3F)c2C)[n+]2ccc(N(C)C)cc2)c1	41	-39	75*	-39	0
O=C(Nc1ccc2c(c1)OCCO2)c1ccc(Cl)cc1	x	27	-8	9	x
CC1(C)CC(Cc2nc(=S)[nH][nH]2)C(=O)O1 (configuration not stated)	-4	-3	-16	-1	0
CCN1C(=O)/C(=C\c2ccncc2)SC1=Nc1ccc(C)c(C)c1	52*	17	29	14	0
COc1cc(C=O)ccc1OCc1ccccc1Br	-3	20	-24	11	0
CC(C)N1C(=O)S/C(=C/c2cccnc2)C1=O	71*	17	-8	-1	0
O=C(O)Cc1ccc(OCc2ccc(Cl)nc2)cc1	-6	14	-4	4	0
CCc1sc(C(=O)NC2CCN(C)CC2)cc1Br	35	-4	62*	-6	0
CSCCC(=O)N(C)CC1CCCN(CCc2cccc(C(F)(F)F)c2)C1 (configuration not stated)	x	29	55*	-1	x
CCc1cccc(OCCCCNCCCOC)c1	99*	8	30	-7	0
CCC(=O)c1ccc(OCC(O)CN2CCCCC2)cc1 (configuration not stated)	66*	4	-3	-11	0
CCN1CCCC1CNC(=O)C(=O)Nc1cccc(OC)c1 (configuration not stated)	53*	19	8	3	0
Cc1ccc(NC(=S)Nc2cccc3cnccc23)c(C)c1	19	73*	-10	43	0
O=c1c2c(n3cnnc3n1-c1ccccc1)-c1ccccc1CC21CCCC1	66*	-2	6	-4	0
CCOC(=O)c1c(NC(=O)CC2Nc3ccccc3NC2=O)sc(C)c1C (configuration not stated)	58*	-3	-19	3	0
CN(CC(=O)Nc1ccc(Cl)cc1)c1ccc(S(=O)(=O)N2CCCCC2)cc1[N+](=O)[O-]	3	-18	35	1	2
COc1ccc(-c2cn3cc(C)ccc3n2)cc1Br	84*	66*	3	42	0
O=C(CNc1ccc2ccccc2c1)N/N=C/c1ccc([N+](=O)[O-])o1	100*	47	68*	29	-1
COC(=O)c1cn(N(C)c2ncc(C(F)(F)F)cc2Cl)c(=O)c2ccccc12	1	4	6	1	0
CCOC(=O)c1cc(-c2ccc(OC)cc2)n(CCC(=O)NCCN2CCC(C)CC2)c1C	23	20	3	21	0
COC(=O)CNC(c1ccccc1)c1cc(Br)ccc1NC(=O)CNC(=O)OCc1ccccc1 (configuration not stated)	4	45	9	31	0
